KCNK3 block – human KCNK3 channel inhibitors, primary screen, CHO cells, FluxOR thallium flux, B-score | 340,000 tested, 0.84% active | FluxOR fluorescence; active compounds read low | B-score at 10 µM;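 active means B-score under library mean minus 4 SD, starting fluorescence ratio at most library mean plus 5 SD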;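 further: more negative B-score means stronger inhibition of thallium flux through KCNK3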
hERG rescue – hERG rescue from dofetilide block, primary screen, cell-based, CHO-hERG, FluxOR thallium flux, dofetilide IC70; dofetilide IC70 present; activation (rescue from dofetilide block), less the hit threshold, % at 10 µM; 310,000 tested, 0.51% active;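 active means activation above the mean of controls blocked by dofetilide plus 5 SD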;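 further: thallium influx through hERG after potassium depolarization seen as dye fluorescence rise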
KCNQ1 block – inhibitors of human KCNQ1 channel, primary screen, cell-based, thallium flux, high-throughput | B-score at 10 µM | AID 2642, 2010 | CHO-K1 KCNQ1, FluxOR thallium flux fluorescence; active compounds read high | 310,000 tested, 1.3% active;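 active means compounds whose thallium flux B-score, printed positive for inhibition, exceeds three library SD while starting fluorescence stays within three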;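 further: channel opened by potassium depolarization with thallium stimulus after 20 min compound exposure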
KCNK9 block – KCNK9 potassium channel inhibitors, primary screen, HEK293 cells, thallium flux | Potassium channel subfamily K member 9 (Homo sapiens), Q9NPC2 | FluxOR thallium flux fluorescence; active compounds read low | B-score at 10 µM | 310,000 tested, 1.2% active | AID 488922, 2010;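 active means ratio B-score over 3 SD below the library mean, with starting fluorescence within 5 SD of its mean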;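 further: negative B-score means less thallium flux so channel inhibition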
KCNQ1 pot – potentiators or activators of KCNQ1 channel, primary screen, cell-based, thallium flux, high-throughput | Potassium voltage-gated channel subfamily KQT member 1 (Homo sapiens), P51787 | CHO-K1 KCNQ1, thallium flux FluxOR fluorescence; active compounds read high | B-score at 10 µM | 310,000 tested, 0.35% active | AID 2648, 2010;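 active means fluorescence ratio B-score, a plate-corrected score, at least three library SD, with initial intensity B-score within 5 SD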
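Assay system: CHO-K1 cells stably expressing KCNQ1. Medium: assay buffer for compound exposure, DMSO matched across wells. Timing: 37 °C overnight plating, 90-min dark dye load, 20-min compound pretreatment. Signal: kinetic FluxOR fluorescence, 10 s baseline plus 110 s post-stimulus.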
* marks the source's active call; other numbers are inactive results. A selection: hits, their analogues and other compounds. The true share with any hit is near 3.1%.

For Cc1ccc2cc(/C=C3\N=C(c4ccccc4)OC3=O)c(N3CCOCC3)nc2c1 the results were hERG rescue -36, KCNQ1 block 8*, KCNK9 block inactive and KCNQ1 pot inactive.
Screening CCOc1cc(C)c(-c2onc(C(F)(F)F)c2-c2csc(C)n2)c(O)c1 returned KCNK3 block inactive, hERG rescue -18, KCNQ1 block 8*, KCNK9 block inactive and KCNQ1 pot inactive.
COC(=O)c1ccc(OC(=O)CCN2c3ccccc3Sc3ccccc32)cc1 was read as KCNK3 block inactive, hERG rescue -11, KCNQ1 block inactive, KCNK9 block -7.5* and KCNQ1 pot inactive.
Screening O=C(NNS(=O)(=O)c1ccc([N+](=O)[O-])cc1)c1ccc2ccccc2c1O returned KCNK3 block inactive, hERG rescue -26, KCNQ1 block 7*, KCNK9 block inactive and KCNQ1 pot inactive.
For CCSc1nnc(NC(=O)CSc2nc3c(c(=O)n2-c2ccccc2OC)SCC3)s1 the results were KCNK3 block inactive, hERG rescue -7, KCNQ1 block inactive, KCNK9 block inactive and KCNQ1 pot inactive.
CC1CC(C)CN(c2ccc(C(=O)OCC(=O)NC3CCCc4ccccc43)cc2[N+](=O)[O-])C1 (stereo unspecified) was read as KCNK3 block inactive, hERG rescue -13, KCNQ1 block inactive, KCNK9 block -6.7* and KCNQ1 pot inactive.
`O=C(Nc1ccc2ccccc2c1)c1cn(-c2ccccc2)nc1-c1cccs1` gave KCNK3 block inactive, hERG rescue -12, KCNQ1 block inactive, KCNK9 block inactive and KCNQ1 pot inactive.
Screening COc1cccc2c1CCC1=CC(=O)CCC12C (stereo unspecified) returned KCNK3 block inactive.
Screening O=C(NC1CCN(C(=O)c2cccc([N+](=O)[O-])c2)CC1)c1ccccc1 returned KCNK3 block inactive, hERG rescue -3, KCNQ1 block inactive, KCNK9 block inactive and KCNQ1 pot inactive.
`Cc1nn(-c2ccccc2)c2c1C(c1cccs1)C(C#N)=C(N)O2` (stereo unspecified) gave KCNK3 block inactive, hERG rescue -8, KCNQ1 block inactive, KCNK9 block inactive and KCNQ1 pot inactive.
CCCCCCN1C(=O)CC(NC(=O)OCC2c3ccccc3-c3ccccc32)C/C=C\C1C(C)C (stereo unspecified) was read as KCNK3 block inactive.
`O=C(NCCc1c[nH]c2ccccc12)Nc1ccccc1` gave KCNK3 block inactive, hERG rescue -11, KCNQ1 block inactive, KCNK9 block -6.9* and KCNQ1 pot inactive.
CCC(=O)Nc1ccc(C(=O)CSc2nc3ccccc3cc2CC)cc1 was read as KCNK3 block inactive, hERG rescue -8, KCNQ1 block inactive, KCNK9 block -7.2* and KCNQ1 pot inactive.
`Cc1cc(O)c(-c2cc(C(=O)Nc3ccc(S(=O)(=O)N4CCOCC4)cc3)[nH]n2)cc1C` gave KCNK3 block inactive, hERG rescue -2, KCNQ1 block inactive, KCNK9 block inactive and KCNQ1 pot inactive.
For CCOc1ccccc1NC(=O)C1CCCC1 the results were KCNK3 block inactive.
C=CCNc1nc(Nc2ccc([N+](=O)[O-])cc2)nc(OC)n1 was read as KCNK3 block inactive, hERG rescue -7, KCNQ1 block inactive, KCNK9 block inactive and KCNQ1 pot inactive.
Screening COC1CCCN(Cc2c(C(=O)N3CCN(C4CCCCC4)CC3)nc3ccccn23)C1 (stereo unspecified) returned KCNK3 block inactive, hERG rescue -12, KCNQ1 block inactive, KCNK9 block inactive and KCNQ1 pot inactive.
For COC(=O)c1ccc(CN(c2ccc(C)cc2)S(=O)(=O)c2ccc3c(c2)OCCO3)o1 the results were KCNK3 block inactive, hERG rescue -10, KCNQ1 block inactive, KCNK9 block inactive and KCNQ1 pot inactive.
Screening COc1ccc(NC(=O)c2oc3ccccc3c2NC(=O)c2ccco2)c(OC)c1 returned KCNK3 block inactive, hERG rescue -11, KCNQ1 block inactive, KCNK9 block -7.8* and KCNQ1 pot inactive.
For COC(=O)c1ccc(CSc2ncnc3sc(C)c(C)c23)o1 the results were KCNK3 block inactive, hERG rescue 8.8*, KCNQ1 block inactive, KCNK9 block inactive and KCNQ1 pot 8*.

High-throughput results from PubChem BioAssay.
